Assay results from different studies.
Lines come from different studies, so protocols differ. pIC50: −log10 of the molar value.
Observed: enzyme activity
Mode: inhibitor
EGFR: Epidermal growth factor receptor (EGFR, Homo sapiens, UniProt P00533)
YCK2: Serine/threonine protein kinase YCK2 (YCK2, Candida albicans, UniProt A0A1D8PKB4)
CDK6 with cyclin D3: Cyclin-dependent kinase 6, with cyclin D3 (CDK6, Homo sapiens, UniProt Q00534)
DNA-3-methyladenine glycosylase: DNA-3-methyladenine glycosylase (Homo sapiens, UniProt P29372)
MTOR: Serine/threonine-protein kinase mTOR (MTOR, Homo sapiens, UniProt P42345)
CA2: Carbonic anhydrase 2 (CA2, Bos taurus, UniProt P00921)

Cc1cc(O)c(-c2ccc([C@@H](C)CN(C)C)cc2)c2c1[nH]c(=O)c1sccc12 — pIC50 (Cyclin-dependent kinase 6, with cyclin D1 (CDK6, Homo sapiens, UniProt Q00534)): < 6.00
CC(=O)c1nc2ccccc2n1Cc1cn([C@@H]2O[C@H](CO)[C@H](O)[C@H](O)[C@H]2O)nn1 — pIC50 (EGFR): 6.49
Cn1cc(-c2ccnc3ccccc23)c(-c2ccccn2)n1 — pIC50 (YCK2; ADP detection): 6.26
COc1ccc(N2CCN(Cc3cn4c(-c5ccc(Br)cc5)nnc4s3)CC2)cc1 — pIC50 (Ferroptosis suppressor protein 1 (AIFM2, Homo sapiens, UniProt Q9BRQ8); absorbance): 7.47
CNS(=O)(=O)c1ccc(Nc2ncc(C(F)(F)F)c(N3CCC(C)(O)CC3)n2)c(C)c1 — pIC50 (CDK6 with cyclin D3; radiometric): 6.10
Clc1ccc(Nc2ccncc2)cc1Cl — pIC50 (DNA-3-methyladenine glycosylase): < 4.00
CNS(=O)(=O)c1ccc(Nc2ncc(C(F)(F)F)c(N3CCCC(C)(O)C3)n2)c(C)c1 (centres unmarked) — pIC50 (CDK6 with cyclin D3; radiometric): 5.36
Nc1cnccc1Nc1ccc(Cl)c(Cl)c1 — pIC50 (DNA-3-methyladenine glycosylase): < 4.00
C[C@H]1COCCN1c1nc(N2CCOC[C@@H]2C)c2ccc(-c3cccc(C(=O)NCCOCCOCCOCCONC(=O)c4ccc(F)c(F)c4Nc4ccc(I)cc4F)c3)nc2n1 — pIC50 (MTOR; FRET): 6.48
COc1cc(-c2[nH]c(=S)nc3nc(Nc4ccc(S(N)(=O)=O)cc4)sc23)ccc1O — pIC50 (CA2; absorbance): 7.10
NS(=O)(=O)c1ccc(-n2nc(C(=O)NN=Cc3ccccc3O)cc2-c2ccccc2)cc1 — pIC50 (Serine/threonine-protein kinase B-raf (BRAF, Homo sapiens, UniProt P15056, V600E)): 4.76
O=C(/C=C/c1ccc(F)cc1)c1nc2ccccc2n1Cc1cn([C@@H]2O[C@H](CO)[C@H](O)[C@H](O)[C@H]2O)nn1 — pIC50 (EGFR): 7.16
Cc1cc2c(cc1C)N[C@H](c1ccccc1)[C@@H](O)C(=O)N2 — pIC50 (MTOR): 6.84
c1coc(-c2n[nH]cc2-c2ccnc3ccccc23)c1 — pIC50 (YCK2; ADP detection): 6.08
Nc1cc(N2C(=O)c3ccccc3C2=O)nc(SCC(=O)NN=Cc2ccc(Cl)cc2)n1 — pIC50 (EGFR): 6.06
c1ccc(Cn2cc(-c3ccnc4ccccc34)c(-c3ccccn3)n2)cc1 — pIC50 (YCK2; ADP detection): 6.00
O=C1CCC(N2C(=O)c3ccccc3C2=O)C(=O)N1 (centres unmarked) — pIC50 (EGFR): 5.95
COc1ccc(-c2ccc3c(N4CCOC[C@@H]4C)nc(N4CCOC[C@@H]4C)nc3n2)cc1C(=O)NCCOCCOCCOCCONC(=O)c1ccc(F)c(F)c1Nc1ccc(I)cc1F — pIC50 (MTOR; FRET): 7.40 to 7.55
CCNC(c1ccccc1)c1c(N)[nH]c(=O)[nH]c1=O (centres unmarked) — pIC50 (EGFR): 6.19
CNS(=O)(=O)c1ccc(Nc2ncc(C(F)(F)F)c([C@H]3CC[C@](C)(O)CC3)n2)c(C)c1 — pIC50 (CDK6 with cyclin D3; radiometric): 6.15
O=C1C(=O)N(CCn2ncc3c(=O)[nH]cnc32)c2ccc(Cl)cc21 — pIC50 (CDK6 with cyclin D3; ADP detection): 6.22
CNS(=O)(=O)c1ccc(Nc2ncc3cc(Cl)c(=O)n(C4CCCC4)c3n2)c(C)c1 — pIC50 (CDK6 with cyclin D3; radiometric): 7.21
C[C@@H]1O[C@@H](O[C@H]2[C@H](Oc3cc(O)c4c(c3)O[C@H](c3ccc(O)cc3)CC4=O)O[C@H](CO)[C@@H](O)[C@@H]2O)[C@H](O)[C@H](O)[C@H]1O — pIC50 (CA2; absorbance): 7.08
